{
  "source": "paper PMC6990463",
  "about": "(Cellular physiology and biochemistry : international …, 2019)",
  "key": {"cleaved lamin A/C": {"system": "cleaved lamin A/C", "experiment": "Western blotting for Lamin A/C in WM266–4 cells", "assay_type": "cell-based, human", "conditions": "LY294002 10 μM, 2155–14 100 μM", "summary_of_the_method": "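WM266–4 cells (1 × 10^6, E-MEM + 10% FBS, 6 cm plates) pre-treated after 24 h with caspase inhibitors for 3 h or autophagy inhibitors (LY294002 10 μM, hydroxychloroquine) for 1 h. Test compound given at various doses and times, with or without inhibitors; controls staurosporine 1 μM, rapamycin 10 μM + chloroquine 5 μM. Lysates blotted with polyclonal lamin A/C antibody (1:1000).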"}, "LC3-II": {"system": "LC3-II", "experiment": "Western blotting for LC3 in WM266–4 cells", "assay_type": "cell-based, human", "summary_of_the_method": "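1 × 10^6 cells seeded (WM266–4 in E-MEM, M14 in RPMI-1640; + 10% FBS) in 6 cm plates. Test compound at various doses and times; controls rapamycin 10 μM + chloroquine 5 μM, staurosporine 1 μM. Lysates blotted with polyclonal LC3 A/B antibody (1:1000); bands normalised to β-actin, as fold of untreated; n=3.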"}, "WM266–4": {"system": "WM266–4", "experiment": "Cell viability assay", "assay_type": "cell-based, human", "conditions": "for WM266–4 viability, inhibitor alone: 50 μM inhibitor, 72 h"}, "sXBP1": {"system": "sXBP1", "experiment": "ER stress assay", "assay_type": "cell-based, human", "conditions": "60 μM STF-83010 pre-treatment 3 h", "summary_of_the_method": "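WM266–4 cells (0.2 × 10^6, E-MEM + 10% FBS, 24-well) pre-treated 24 h after seeding with 60 μM STF-83010 or vehicle for 3 h. RNA extracted with TRI reagent; amplified products run on 2% agarose with GelGreen and quantified. sXBP-1 expressed as % of total XBP-1 (sXBP-1 + XBP-1).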"}, "metastatic melanoma": {"system": "metastatic melanoma", "conditions": "BRAF-mutant metastatic melanoma; cited from earlier work"}, "PC-3 cells": {"system": "PC-3 cells", "conditions": "read-out: IC50, apoptotic cell death of PC-3 cells; cited from earlier work"}, "WM266–4 cells": {"system": "WM266–4 cells", "experiment": "Annexin V flow cytometry assay", "assay_type": "cell-based, human", "conditions": "4 h, staurosporine 1 μM", "summary_of_the_method": "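WM266–4 cells (1,000,000/flask, EMEM + 10% FBS + 1% pen/strep) adhered overnight. 24 h after plating, optional 2 h pre-treatment with Z-VAD-FMK 10 μM. Test compound 100 μM or staurosporine 1 μM (control) for 4, 24 and 48 h. Adherent plus floating cells pooled, Annexin V-FITC stained, and viable, necrotic, early and late apoptotic cells counted by flow cytometry.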"}, "M14": {"system": "M14", "experiment": "Cell viability assay", "assay_type": "cell-based", "conditions": "Homo sapiens, M14, 72 h, read-out: IC50, viability M14 (M)"}, "SKMEL2": {"system": "SKMEL2", "experiment": "Cell viability assay", "assay_type": "cell-based", "conditions": "Homo sapiens, SK-MEL-2, 72 h, read-out: IC50, viability SKMEL2 (M)", "summary_of_the_method": "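Cells plated in 384-well format. Test compound as a 10-point 1:3 dilution series prepared from 300 μM; dabrafenib as assay control. Incubated 72 h at 37 °C, 5% CO2. CellTiter-Glo added for 15 min at room temperature; luminescence read. Viability normalised to media-only (0%) and DMSO-treated cells (100%). S/B, CV and Z′ computed per plate.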"}, "WM115": {"system": "WM115", "experiment": "Cell viability assay", "assay_type": "cell-based", "conditions": "Homo sapiens, WM-115, 72 h, read-out: IC50, viability WM115 (F)"}, "SKMEL28": {"system": "SKMEL28", "conditions": "read-out: IC50, viability SKMEL28; V600E BRAF/R24C CDK4 primary; cited from earlier work"}},
  "note": "Peptide text beside a SMILES is read from it. * marks the point of attachment. Cbz = O=C(OCc1ccccc1)*; CH2F = FC*",
  "data": [
    {"compound": "O=c1cc(N2CCOCC2)oc2c(-c3ccccc3)cccc12", "note": "[LY294002]", "values": [
      {"measurement": "effect of pre-treatment on cleaved lamin A/C levels in cells treated with 2155–14", "setting": "cleaved lamin A/C", "value": "no effect"},
      {"measurement": "LC3-II levels, fold of untreated control", "setting": "LC3-II; LY294002 10 μM alone", "value": 20, "unit": "fold"},
      {"measurement": "LC3-II levels, fold of untreated control", "setting": "LC3-II; combination of LY294002 10 μM and 2155–14 100 μM", "value": "~ 40 fold"}
    ]},
    {"compound": "CC(C)[C@H](NC(=O)OCc1ccccc1)C(=O)N[C@H](C=O)Cc1ccccc1", "note": "[MDL-28170] (Cbz-Val-Phe-aldehyde)", "values": [
      {"measurement": "WM266–4 viability 24 h after addition of 2155–14, inhibitor pre-incubation", "setting": "WM266–4; caspase inhibitors 10 μM, calpain inhibitors 25 μM, 2155–14 100 μM", "value": "further decreased cell viability"}
    ]},
    {"compound": "O=S(=O)(N=Cc1c(O)ccc2ccccc12)c1cccs1", "note": "[STF-83010]", "values": [
      {"measurement": "effect on sXBP1 formation by 2155–14", "setting": "sXBP1", "value": "inhibited"}
    ]},
    {"compound": "CC(C)(C)c1nc(-c2cccc(NS(=O)(=O)c3c(F)cccc3F)c2F)c(-c2ccnc(N)n2)s1", "note": "[dabrafenib]", "values": [
      {"measurement": "median progression-free survival (PFS)", "setting": "metastatic melanoma", "value": 6.9, "unit": "months"}
    ]},
    {"compound": "O=c1c(O)c(-c2ccc(O)c(O)c2)oc2cc(O)cc(O)c12", "note": "[quercetin]", "values": [
      {"measurement": "IC50", "setting": "PC-3 cells", "value": 100, "unit": "µM"}
    ]},
    {"compound": "CN[C@@H]1C[C@H]2O[C@@](C)([C@@H]1OC)n1c3ccccc3c3c4c(c5c6ccccc6n2c5c31)C(=O)NC4", "note": "[staurosporine]", "values": [
      {"measurement": "apoptosis detection", "setting": "WM266–4 cells", "value": "apoptosis was detected"}
    ]},
    {"compound": "CCCS(=O)(=O)Nc1ccc(F)c(C(=O)c2c[nH]c3ncc(-c4ccc(Cl)cc4)cc23)c1F", "note": "[vemurafenib]", "values": [
      {"measurement": "IC50", "setting": "M14", "value": "1e-06 ± 2e-07", "unit": "M"},
      {"measurement": "IC50", "setting": "SKMEL2", "value": "1.4e-06 ± 7e-07", "unit": "M"},
      {"measurement": "IC50", "setting": "WM115", "value": "5 ± 0.9", "unit": "µM"},
      {"measurement": "IC50", "setting": "WM266–4; Homo sapiens, WM 266-4, 72 h, read-out: IC50, viability WM266–4 (F)", "value": "3 ± 0.4", "unit": "µM"},
      {"measurement": "IC50", "setting": "SKMEL28", "value": 4.6, "unit": "µM"},
      {"measurement": "median progression-free survival (PFS)", "setting": "metastatic melanoma", "value": 6.9, "unit": "months"}
    ]},
    {"compound": "Cbz-Val-Ala-Asp-CH2F", "values": [
      {"measurement": "WM266–4 viability, inhibitor alone", "setting": "WM266–4", "value": "completely inhibited cell viability"}
    ]},
    {"compound": "Z-IETD-FMK: selective caspase 8 inhibitor", "values": [
      {"measurement": "WM266–4 viability, inhibitor alone", "setting": "WM266–4", "value": "completely inhibited cell viability"},
      {"measurement": "WM266–4 cells viable, 2155–14 in combination with inhibitor", "setting": "WM266–4; 48 h, 2155–14 100 μM, caspase inhibitors 10 μM, calpain inhibitor 25 μM", "value": 25, "unit": "%"}
    ]}
  ]
}
